Published values collected from several papers.
Observed: cell growth or viability

SMILES | cell line | technique | time | IC50
N[C@@H](CC(=O)N1CCN(C(c2ccc(F)cc2)c2ccc(F)cc2)CC1)C(=O)N1Cc2ccccc2C1 | SET-2 | ATP luminescence | 48 h | 0.368 µM
COc1ccc(F)cc1C(=O)NCc1ccc(-c2nn([C@@H](C)C(F)(F)F)c(N)c2C(N)=O)cc1 | Rec1 | ATP luminescence | 72 h | 0.0031 µM
CCCCN(CCCC)C(=O)c1ncn2c(=O)n(C)nnc12 | T98G | resazurin | 7 days | 140 µM
C=CC(=O)N1CCC[C@@H](n2nc(-c3ccc(Oc4ccccc4)cc3)c3c(N)ncnc32)C1 | CNE2Z |  |  | > 10 µM
CCN(CC)C(=O)c1ncn2c(=O)n(C)nnc12 | T98G | resazurin | 7 days | 160 µM
C[C@H](O)C(=O)CCCCCCC(=O)Nc1cccc(-c2cn(-c3ccccc3)nn2)c1 | HEK293 | XTT |  | 15.9 µM
CCC(=O)Nc1cc(Nc2nc(N3CCc4sccc4C3)c3cccnc3n2)c(OC)cc1N1CCC(N(C)C)CC1 | NCI-H1975 | MTT |  | 0.81 µM
COc1ccc2oc(=O)cc(CCl)c2c1 | HEK293 | MTT | 36 h | > 20 µM
CC[C@@H](C)[C@H](N)C(=O)N1Cc2ccccc2C1 | SET-2 | ATP luminescence |  | 0.09 µM
C=C(Cl)C(=O)Nc1cc(Nc2nc(N3CCOCC3)c3sccc3n2)c(OC)cc1N(C)CCN(C)C | NCI-H1975 | MTT |  | 0.12 µM
O=c1cc(CCl)c2ccc(O)cc2o1 | HEK293 | MTT | 36 h | 15.8 µM
C=C(Cl)C(=O)Nc1cc(Nc2nc(N3CCCC3)c3sccc3n2)c(OC)cc1N(C)CCN(C)C | NCI-H1975 | MTT |  | 0.126 µM
CC(C)C[C@H](NC(=O)[C@H](Cc1ccccc1)NC(=O)c1cnccn1)B(O)O | MKN-1 | ATP luminescence |  | 0.0053 µM
O=C1NCCc2[nH]c(-c3ccncc3)cc21 | SK-MEL-28 |  |  | 9.6 µM
O=c1cc(CCl)c2c(O)cc(O)cc2o1 | HEK293 | MTT | 36 h | > 20 µM
Cn1nnc2c(C(=O)N3CCCC3)ncn2c1=O | T98G | resazurin | 7 days | 186 µM
CC(=O)O[C@H](C)C(=O)CCCCCCC(=O)Nc1ccccc1 | HEK293 | XTT |  | 36.3 µM
Cc1[nH]c(C)c(-c2ccc(-c3cc(C(F)(F)F)cc(C(F)(F)F)c3)nc2)c(=O)c1Br | HEK293 |  |  | > 10 µM
CC(=O)Oc1ccc2c(CSC(C)=O)cc(=O)oc2c1 | HEK293 | MTT | 36 h | > 20 µM

SMILES | cell line | technique | time | IC50
C=CC(=O)Nc1cccc(Nc2nc(Nc3ccc(OCCOC)cc3)ncc2F)c1 | NCI-H1975 |  |  | 1.27 µM
Cc1[nH]c(C)c(-c2ccc(OCc3ccc(F)cc3)cc2)c(=O)c1Cl | HEK293 |  |  | > 10 µM
CCSC(=O)c1ncn2c(=O)n(C)nnc12 | T98G | resazurin | 7 days | 327 µM
CCC(=O)Nc1cc(Nc2nc(Nc3cnn(C)c3)c3sccc3n2)c(OC)cc1N(C)CCN(C)C | NCI-H1975 | MTT |  | > 50 µM
CC(=O)Oc1ccc2ccc(=O)oc2c1CBr | HEK293 | MTT | 36 h | > 20 µM
COc1cccc(Oc2ccccc2NC(=O)CNC(=O)c2c(C)cc(C)cc2C)c1 | A673 |  |  | 5.5 µM
Cc1[nH]c(C)c(-c2ccc(-c3ccccc3C(F)(F)F)nc2)c(=O)c1Br | HEK293 |  |  | > 10 µM
C=CC(=O)Nc1cccc(N2C(=O)OC(C)c3cnc(Nc4ccc(N5CCN(C)CC5)cc4OC)nc32)c1 (stereo not shown) | TMD8 | CCK-8 | 72 h | 0.028 µM
CCCCCCCCc1c(C)[nH]c(C)c(Cl)c1=O | HEK293 |  |  | > 10 µM
COc1cc(N(C)CCN(C)C)c(NC(=O)/C=C/C(C)C)cc1Nc1nc(Nc2cnn(C)c2)c2sccc2n1 | NCI-H1975 | MTT |  | 0.297 µM
Cc1cc(C)c2cc(CNCCCNc3nc4ccccc4[nH]3)[nH]c2c1 | HEK293 |  |  | > 10 µM
C=CC(=O)Nc1cc(Nc2nc(N3CCc4sccc4C3)c3cccnc3n2)c(OC)cc1N1CCN(CCO)CC1 | NCI-H1975 | MTT |  | 0.906 µM
Cc1cc(=O)c(-c2ccc(Oc3cccc(Cl)c3)cc2)c(C)[nH]1 | HEK293 |  |  | > 10 µM
C=CC(=O)Nc1cc(Nc2nc(N3CCOCC3)c3sccc3n2)c(OC)cc1N(C)CCN(C)C | NCI-H1975 | MTT |  | 37.5 µM
Cc1[nH]cc(Br)c(=O)c1-c1ccc(Oc2ccc(OC(F)(F)F)cc2)cc1 | HEK293 |  |  | > 10 µM
O=C1Nc2ccccc2-c2cnc(NCc3c(F)ccc4c3CCO4)n3cnc1c23 | KARPAS-422 | CCK-8 | 7 days | 0.0683 µM
Cc1[nH]c(C)c(-c2ccc(-c3cccc(C(F)(F)F)c3)nc2)c(=O)c1Br | HEK293 |  |  | > 10 µM
C=C(Cl)C(=O)Nc1cc(Nc2nc(Nc3cnn(C)c3)c3sccc3n2)c(OC)cc1N1CCN(C)CC1 | NCI-H1975 | MTT |  | 0.106 µM
